Active and inactive are the calls of the source. No cut-off for these calls is given here.
What was measured:
[1] = tested on: Rattus norvegicus; assay: Anticonvulsant activity in Sprague-Dawley rat assessed as protection against maximal electroshock-induced seizures at 30 mg/kg po after 0.25 hrs; assay type: functional
In short: (§1)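 Male Sprague–Dawley rats, four per group, given 30 mg/kg orally as a 0.5% methylcellulose/water suspension. MES protection scored at 0.25, 0.5, 1, 2 and 4 h after dosing, motor impairment checked in parallel; data are the number of the four rats protected.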

[2] = tested on: Rattus norvegicus; assay: Toxicity in Sprague-Dawley rat assessed as change in body weight at 600 mg/kg, ip measured after 24 hrs of clonus of one of the fore limbs seizure stage in protected rat; assay type: organism-based; parameters: dose 600 mg/kg, route intraperitoneal; details: in vivo
In short: (§2)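 Male Sprague–Dawley rats (150–180 g) received compound ip at 600 mg/kg, then a challenge dose of pilocarpine. Seizure severity graded on the Racine scale; rats were scored as protected or not, and body weight change was taken 24 h after the first stage III seizure.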

[3] = tested on: Mus musculus; assay: Anticonvulsant activity in ip dosed CF1 albino mouse assessed as dose required to protect against maximal electroshock-induced seizures after 0.5 hrs; assay type: functional
In short: (§3)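 Male CF-1 mice; compounds suspended in 0.5% methylcellulose/water and injected ip at 30, 100 and 300 mg/kg. MES, scPTZ (pentylenetetrazole 85 mg/kg sc at the test time) and rotarod neurotoxicity were scored at 0.5 and 4 h. Value is the lowest dose active or toxic in half or more of the animals; signs such as ataxia or tremor were recorded.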

[4] = tested on: Rattus norvegicus; assay: Anticonvulsant activity in Sprague-Dawley rat assessed as protection against pilocarpine-induced status epilepticus at 600 mg/kg, ip; assay type: functional, organism-based; parameters: dose 600 mg/kg; in short: as §2
[5] = tested on: Rattus norvegicus; assay: Anticonvulsant activity in Sprague-Dawley rat assessed as protection against pilocarpine-induced status epilepticus at 600 mg/kg, ip measured after clonus of one of the fore limbs seizure stage; assay type: functional, organism-based; parameters: dose 600 mg/kg; in short: as §2
[6] = tested on: Rattus norvegicus; assay: Anticonvulsant activity in Sprague-Dawley rat assessed as protection against subcutaneous pentylenetetrazole-induced seizures at 50 mg/kg po after 0.25 hrs; assay type: functional, organism-based; parameters: dose 50 mg/kg
In short: (§4)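 Oral fixed dose of 50 mg/kg in male Sprague–Dawley rats (0.5% methylcellulose/water suspension), four rats per group. Pentylenetetrazole 70 mg/kg given sc at each test time (0.25, 0.5, 1, 2, 4 h); protection from clonic seizures counted per four rats, with motor impairment studied in parallel.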

[7] = tested on: Mus musculus; assay: Anticonvulsant activity in CF1 albino mouse assessed as protection against subcutaneous pentylenetetrazole-induced seizures at 300 mg/kg, ip after 4 hrs; assay type: functional, organism-based; parameters: dose 300 mg/kg; in short: as §3
[8] = tested on: Rattus norvegicus; assay: Toxicity in Sprague-Dawley rat assessed as change in body weight at 600 mg/kg, ip measured after 24 hrs of clonus of one of the fore limbs seizure stage in non-protected rat; assay type: organism-based; parameters: dose 600 mg/kg, route intraperitoneal; details: in vivo; in short: as §2
[9] = tested on: Mus musculus; assay: Anticonvulsant activity in CF1 albino mouse assessed as protection against maximal electroshock-induced seizures at 300 mg/kg, ip after 4 hrs; assay type: functional, organism-based; parameters: dose 300 mg/kg; in short: as §3
[10] = tested on: Mus musculus; assay: Neurotoxicity in CF1 albino mouse assessed as myoclonic jerks at 100 mg/kg, ip after 4 hrs by rotarod test; assay type: toxicity, organism-based; parameters: dose 100 mg/kg, route intraperitoneal; details: in vivo; in short: as §3
[11] = tested on: Rattus norvegicus; assay: Anticonvulsant activity in Sprague-Dawley rat assessed as protection against subcutaneous pentylenetetrazole-induced seizures at 50 mg/kg po after 0.5 hrs; assay type: functional; in short: as §4
[12] = tested on: Rattus norvegicus; assay: Anticonvulsant activity in Sprague-Dawley rat assessed as protection against maximal electroshock-induced seizures at 30 mg/kg po after 0.5 hrs; assay type: functional; in short: as §1
[13] = tested on: Rattus norvegicus; assay: Anticonvulsant activity in Sprague-Dawley rat assessed as protection against subcutaneous pentylenetetrazole-induced seizures at 50 mg/kg po after 4 hrs; assay type: functional; in short: as §4
[14] = tested on: Rattus norvegicus; assay: Anticonvulsant activity in Sprague-Dawley rat assessed as protection against maximal electroshock-induced seizures at 30 mg/kg po after 4 hrs; assay type: functional; in short: as §1
[15] = tested on: Rattus norvegicus; assay: Anticonvulsant activity in Sprague-Dawley rat assessed as protection against subcutaneous pentylenetetrazole-induced seizures at 50 mg/kg po after 2 hrs; assay type: functional; in short: as §4
[16] = tested on: Rattus norvegicus; assay: Anticonvulsant activity in Sprague-Dawley rat assessed as protection against maximal electroshock-induced seizures at 30 mg/kg po after 2 hrs; assay type: functional; in short: as §1
[17] = tested on: Mus musculus; assay: Neurotoxicity in ip dosed CF1 albino mouse assessed as dose required to cause toxicity after 4 hrs by rotarod test; assay type: organism-based; details: in vivo; in short: as §3
[18] = tested on: Rattus norvegicus; assay: Anticonvulsant activity in Sprague-Dawley rat assessed as protection against subcutaneous pentylenetetrazole-induced seizures at 50 mg/kg po after 1 hr; assay type: functional; in short: as §4
[19] = tested on: Rattus norvegicus; assay: Anticonvulsant activity in Sprague-Dawley rat assessed as protection against maximal electroshock-induced seizures at 30 mg/kg po after 1 hr; assay type: functional; in short: as §1
[20] = tested on: Mus musculus; assay: Neurotoxicity in ip dosed CF1 albino mouse assessed as dose required to cause toxicity after 0.5 hrs by rotarod test; assay type: organism-based; details: in vivo; in short: as §3
[21] = tested on: Mus musculus; assay: Anticonvulsant activity in CF1 albino mouse assessed as protection against subcutaneous pentylenetetrazole-induced seizures at 300 mg/kg, ip after 0.5 hrs; assay type: functional, organism-based; parameters: dose 300 mg/kg; in short: as §3
[22] = tested on: Mus musculus; assay: Anticonvulsant activity in ip dosed CF1 albino mouse assessed as dose required to protect against maximal electroshock-induced seizures after 4 hrs; assay type: functional; in short: as §3
[23] = tested on: Mus musculus; assay: Anticonvulsant activity in CF1 albino mouse assessed as protection against electrically-induced seizure at 100 mg/kg, ip after 1 hr by 6Hz psychomotor seizure test; assay type: functional; details: route intraperitoneal
In short: (§5)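 Male CF-1 mice, compound suspended in 0.5% methylcellulose/water, given ip at 100 mg/kg; four mice per time point (0.25, 0.5, 1, 2, 4 h). Corneal stimulation with 0.2 ms monopolar rectangular pulses at 6 Hz for 3 s from a constant-current device, mice manually restrained. A mouse counted as protected if normal exploratory behaviour resumed within 10 s; motor impairment was noted alongside.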

[24] = tested on: Mus musculus; assay: Anticonvulsant activity in CF1 albino mouse assessed as protection against electrically-induced seizure at 100 mg/kg, ip after 0.5 hrs by 6Hz psychomotor seizure test; assay type: functional, organism-based; parameters: dose 100 mg/kg; in short: as §5
[25] = tested on: Mus musculus; assay: Anticonvulsant activity in CF1 albino mouse assessed as protection against maximal electroshock-induced seizures at 300 mg/kg, ip after 0.5 hrs; assay type: functional, organism-based; parameters: dose 300 mg/kg; in short: as §3
[26] = tested on: Rattus norvegicus; assay: Anticonvulsant activity in po dosed Sprague-Dawley rat assessed as time required to peak protection against seizures; assay type: functional
[27] = tested on: Mus musculus; assay: Neurotoxicity in CF1 albino mouse at 300 mg/kg, ip after 0.5 hrs by rotarod test; assay type: toxicity, organism-based; parameters: dose 300 mg/kg, route intraperitoneal; details: in vivo; in short: as §3
[28] = Neurotoxicity in po dosed Sprague-Dawley rat by rotarod test; assay type: toxicity, organism-based; details: in vivo
In short: (§6)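 Male Sprague–Dawley rats dosed orally (0.5% methylcellulose/water suspension), groups of eight, tested at the previously estimated time of peak effect. Doses varied until at least three points lay in the 10–90% range of protection (MES, scPTZ) or minimal rotarod neurotoxicity. ED50/TD50 with 95% confidence intervals came from regression; PI = TD50/ED50.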

[29] = tested on: Rattus norvegicus; assay: Anticonvulsant activity in po dosed Sprague-Dawley rat assessed as protection against maximal electroshock-induced seizures; assay type: functional; in short: as §6
[30] = organism: Rattus norvegicus; assay: Protection index, ratio of TD50 for Sprague-Dawley rat by rotarod test to ED50 for Sprague-Dawley rat by maximal electroshock test; assay type: functional; in short: as §6
[31] = tested on: Mus musculus; assay: Toxicity in CF1 albino mouse assessed as minimal motor impairment at 100 mg/kg, ip after 2 hrs; assay type: organism-based; parameters: dose 100 mg/kg, route intraperitoneal; details: in vivo; in short: as §5
[32] = Displacement of [3H]batrachotoxin from neurotoxin site 2 of voltage-gated sodium channel in rat forebrain tissue; details: read-out: IC50
[33] = tested on: Mus musculus; assay: Anticonvulsant activity in CF1 albino mouse assessed as protection against electrically-induced seizure at 100 mg/kg, ip after 4 hrs by 6Hz psychomotor seizure test; assay type: functional; in short: as §5
[34] = tested on: Mus musculus; assay: Anticonvulsant activity in CF1 albino mouse assessed as protection against electrically-induced seizure at 100 mg/kg, ip after 0.25 hrs by 6Hz psychomotor seizure test; assay type: functional, organism-based; parameters: dose 100 mg/kg; in short: as §5
[35] = tested on: Rattus norvegicus; assay: Anticonvulsant activity in po dosed Sprague-Dawley rat assessed as protection against subcutaneous pentylenetetrazole-induced seizures; assay type: functional; in short: as §6
[36] = tested on: Mus musculus; assay: Anticonvulsant activity in ip dosed CF1 albino mouse assessed as dose required to protect against subcutaneous pentylenetetrazole-induced seizures after 4 hrs; assay type: functional; in short: as §3
[37] = tested on: Mus musculus; assay: Neurotoxicity in CF1 albino mouse at 300 mg/kg, ip after 4 hrs by rotarod test; assay type: toxicity, organism-based; parameters: dose 300 mg/kg, route intraperitoneal; details: in vivo; in short: as §3
[38] = tested on: Mus musculus; assay: Anticonvulsant activity in ip dosed CF1 albino mouse assessed as dose required to protect against subcutaneous pentylenetetrazole-induced seizures after 0.5 hrs; assay type: functional; in short: as §3
[39] = tested on: Mus musculus; assay: Neurotoxicity in CF1 albino mouse assessed as unable to grasp rotarod at 100 mg/kg, ip after 4 hrs by rotarod test; assay type: toxicity, organism-based; parameters: dose 100 mg/kg, route intraperitoneal; details: in vivo; in short: as §3

Row | SMILES | Activity [1] | Activity [2] | Activity [3] | Activity [4] | Activity [5] | Activity [7] | Activity [8] | Activity [12] | Activity [14] | Activity [16] | Activity [17] | Activity [19] | Activity [22] | Time [26] | TD50 [28] | ED50 [29] | PI [30] | further results
1 | O=C1CC2(CCc3ccccc3C2)C(=O)N1CN1CCN(c2ccc(F)cc2)CC1 (stereo unspecified) | inactive | Non-toxic | 100 mg/kg | inactive | inactive | inactive | 20 g | inactive | 25% | 25% | 300 mg/kg | inactive | – | – | – | – | – | Activity [6]: inactive; Activity [9]: inactive; Activity [10]: Toxic; Activity [11]: inactive; Activity [13]: 25%; Activity [15]: 25%; Activity [18]: inactive; Activity [20]: 300 mg/kg
2 | O=C1CC2(CCc3ccccc3C2)C(=O)N1CN1CCN(c2cccc(C(F)(F)F)c2)CC1 (stereo unspecified) | inactive | Non-toxic | – | inactive | inactive | inactive | 15 g | inactive | 100% | 75% | 300 mg/kg | 75% | 100 mg/kg | 2 h | > 250 mg/kg | 9 mg/kg | >27.78 | Activity [21]: inactive; Activity [23]: 25%; Activity [24]: inactive; Activity [25]: inactive; Activity [27]: Non-toxic; Activity [31]: Toxic; IC50 [32]: 9.28 µM; Activity [33]: inactive; Activity [34]: inactive
3 | O=C1NC2(CCc3ccccc3C2)C(=O)N1CN1CCN(CCO)CC1 (stereo unspecified) | inactive | – | 100 mg/kg | – | – | – | – | 25% | 100% | 100% | – | 50% | 300 mg/kg | 4 h | > 300 mg/kg | 14.9 mg/kg | >20.09 | ED50 [35]: > 250 mg/kg; Activity [36]: 300 mg/kg; Activity [37]: Non-toxic; Activity [38]: 100 mg/kg; Activity [39]: Non-toxic
